Reference: ChEMBL document CHEMBL1126896, “Preparation and anti-HIV activity of O-acylated heparin and dermatan sulfate derivatives with low anticoagulant effect” (J Med Chem, 1993)

Key:
MT4 [1] = test: Selectivity index for CC50 (cytotoxic concentration based on reduction of viability of mock-infected MT-4 cells) to that of EC50 against HIV-2; assay type: functional
Procedure, shortened: (§1)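 MT-4 cells at 3 × 10^5 cells/mL were infected with HIV-1 IIIB or HIV-2 ROD at 100 CCID50/mL, or mock-infected, alongside serial compound dilutions. Viability was read by MTT after 5 days at 37 °C. CC50 comes from mock-infected cells and EC50 from protection against cytopathicity. Index = CC50/EC50.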

HuT78 = test: Giant-cell formation between persistently HIV-1 infected HUT-78 cells and uninfected MOLT-4 cells; assay type: functional, cell-based
Procedure, shortened: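 MOLT-4 cells were co-cultured with an equal number of HUT-78 cells persistently infected with HIV-1 IIIB or HIV-2 ROD, with varying compound concentrations. Syncytia were counted by flow cytofluorography after 24 h. EC50 is the concentration giving 50% protection against giant-cell formation.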

[2] = In vitro anticoagulant activity determined by clotting test of activated partial thromboplastin time (APTT) on a pool of human plasma; assay type: functional
Procedure, shortened: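 Activated partial thromboplastin time clotting test on pooled human plasma, run on an automatic coagulometer. Activities were calculated according to the European Pharmacopoeia.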

MT4 [3] = test: Selectivity index for CC50 (cytotoxic concentration based on the reduction of the viability of mock-infected MT-4 cells) to that of EC50 against HIV-1; assay type: functional; procedure, shortened: as §1
MT4 [4] = test: Effective concentration to achieve 50% protection of MT-4 cells against the cytopathic effect of HIV-2; assay type: functional, cell-based
MT4 [5] = test: Effective concentration to achieve 50% protection of MT-4 cells against the cytopathic effect of HIV-1; assay type: functional, cell-based
[6] = Homo sapiens, HuT78, read-out: EC50
[7] = Homo sapiens, MT4, read-out: EC50

Structure (SMILES)	Selectivity index (MT4 [1])	EC50 (HuT78; [6])	EC50 (HuT78; hut78)	APTT [2]	Selectivity index (MT4 [3])	EC50 (MT4 [4]; [7])	EC50 (MT4 [5]; [7])	EC50 (MT4 [4]; mt4)	EC50 (MT4 [5]; mt4)
CCCCOC(=O)/C=C(\COC(=O)CCC)OC1OC(COS(=O)(=O)[O-])C(OC2OC(C(=O)OCCCC)C(OC3OC(COS(=O)(=O)[O-])C(OC4OC(C(=O)OCCCC)C(OC5OC(COS(=O)(=O)[O-])C(O)C(OC(=O)CCC)C5NC(C)=O)C(OC(=O)CCC)C4OS(=O)(=O)[O-])C(OC(=O)CCC)C3NC(C)=O)C(OC(=O)CCC)C2OS(=O)(=O)[O-])C(OC(=O)CCC)C1NC(C)=O.[Na+].[Na+].[Na+].[Na+].[Na+] (stereo not drawn)	>192	15 µg/mL	15 µg/mL	1.3 IU mg-1	>217	2.6 µg/mL	2.3 µg/mL		
O=C([O-])/C=C(\COC(=O)c1ccccc1)OC1OC(COS(=O)(=O)[O-])C(OC2OC(C(=O)[O-])C(OC3OC(COS(=O)(=O)[O-])C(OC4OC(C(=O)[O-])C(OC5OC(COS(=O)(=O)[O-])C(O)C(OC(=O)c6ccccc6)C5NS(=O)(=O)[O-])C(OC(=O)c5ccccc5)C4OS(=O)(=O)[O-])C(OC(=O)c4ccccc4)C3NS(=O)(=O)[O-])C(OC(=O)c3ccccc3)C2OS(=O)(=O)[O-])C(OC(=O)c2ccccc2)C1NS(=O)(=O)[O-].[Na+].[Na+].[Na+].[Na+].[Na+].[Na+].[Na+].[Na+].[Na+].[Na+].[Na+] (stereo not drawn)	>2500	3 µg/mL		8 IU mg-1	>5000	0.2 µg/mL	0.1 µg/mL		
CCCCCC(=O)OCC1OC(OC2C(C(=O)[O-])OC(OC3C(NC(C)=O)C(OC4C(C(=O)[O-])OC(C)C(OC(=O)CCCCC)C4O)OC(COC(=O)CCCCC)C3OS(=O)(=O)[O-])C(OC(=O)CCCCC)C2OC(=O)CCCCC)C(NC(C)=O)C(OC)C1OS(=O)(=O)[O-].[Na+].[Na+].[Na+].[Na+] (stereo not drawn)	17.5	41 µg/mL		3.4 IU mg-1	4	5.4 µg/mL	19.4 µg/mL		
CCCC(=O)OCC1OC(OC2C(C(=O)[O-])OC(OC3C(NC(C)=O)C(OC4C(C(=O)[O-])OC(C)C(OC(=O)CCC)C4O)OC(COC(=O)CCC)C3OS(=O)(=O)[O-])C(OC(=O)CCC)C2OC(=O)CCC)C(NC(C)=O)C(OC)C1OS(=O)(=O)[O-].[Na+].[Na+].[Na+].[Na+] (stereo not drawn)	25	> 100 µg/mL		3.7 IU mg-1	8	18 µg/mL	54.2 µg/mL		
CCCCCC(=O)O[C@@H]1[C@@H](OC(C)=O)[C@H](O[C@H]2[C@H](OS(=O)(=O)[O-])[C@@H](NS(=O)(=O)[O-])[C@@H](O[C@H]3[C@H](OC(=O)CCCCC)[C@@H](OS(=O)(=O)[O-])[C@H](O[C@H]4[C@H](OC(=O)CCCCC)[C@@H](CO)O[C@@H]4COS(=O)(=O)[O-])O[C@H]3C(=O)[O-])O[C@@H]2COS(=O)(=O)[O-])O[C@H](C(=O)[O-])[C@H]1O[C@H]1O[C@H](COS(=O)(=O)[O-])[C@@H](O[C@@H]2O[C@@H](C(=O)[O-])[C@@H](O)[C@H](OC(=O)CCCCC)[C@H]2OC(C)=O)[C@H](OC(=O)CCCCC)[C@H]1NC(C)=O.[Na+].[Na+].[Na+].[Na+].[Na+].[Na+].[Na+].[Na+].[Na+]	9	8.9 µg/mL		4 IU mg-1	<1	5.4 µg/mL	> 100 µg/mL		
CCCC(=O)O[C@@H]1[C@@H](OC(C)=O)[C@H](O[C@H]2[C@@H](OS(=O)(=O)[O-])[C@@H](NS(=O)(=O)[O-])[C@@H](O[C@@H]3C(C(=O)[O-])O[C@@H](O[C@H]4[C@H](OC(=O)CCC)[C@@H](CO)O[C@@H]4COS(=O)(=O)[O-])[C@H](OS(=O)(=O)[O-])[C@H]3OC(=O)CCC)O[C@@H]2COS(=O)(=O)[O-])O[C@H](C(=O)[O-])[C@H]1O[C@H]1O[C@H](COS(=O)(=O)[O-])[C@@H](O[C@@H]2O[C@@H](C(=O)[O-])[C@@H](O)[C@H](OC(=O)CCC)[C@H]2OC(C)=O)[C@H](OC(=O)CCC)[C@H]1NC(C)=O.[Na+].[Na+].[Na+].[Na+].[Na+].[Na+].[Na+].[Na+].[Na+] (stereo partly drawn)	15.4	15.4 µg/mL		11 IU mg-1	89	0.24 µg/mL	0.53 µg/mL		
CC(=O)N[C@H]1[C@@H](O[C@H]2[C@H](OC(C)=O)[C@@H](OC(C)=O)[C@H](O[C@H]3[C@@H](OS(=O)(=O)[O-])[C@@H](NS(=O)(=O)[O-])[C@@H](O[C@@H]4C(C(=O)[O-])O[C@@H](O[C@H]5[C@H](OC(C)=O)[C@@H](CO)O[C@@H]5COS(=O)(=O)[O-])[C@H](OS(=O)(=O)[O-])[C@H]4OC(C)=O)O[C@@H]3COS(=O)(=O)[O-])O[C@@H]2C(=O)[O-])O[C@H](COS(=O)(=O)[O-])[C@@H](O[C@@H]2O[C@@H](C(=O)[O-])[C@@H](O)[C@H](OC(C)=O)[C@H]2OC(C)=O)[C@@H]1OC(C)=O.[Na+].[Na+].[Na+].[Na+].[Na+].[Na+].[Na+].[Na+].[Na+] (stereo partly drawn)	1087	6.4 µg/mL		26 IU mg-1	76	0.46 µg/mL	6.5 µg/mL		
COC1C(NC(C)=O)C(OC2C(C(=O)[O-])OC(OC3C(NC(C)=O)C(OC4C(C(=O)[O-])OC(C)C(OC(=O)CCC(=O)[O-])C4O)OC(COC(=O)CCC(=O)[O-])C3OS(=O)(=O)[O-])C(OC(=O)CCC(=O)[O-])C2OC(=O)CCC(=O)[O-])OC(COC(=O)CCC(=O)[O-])C1OS(=O)(=O)[O-].[Na+].[Na+].[Na+].[Na+].[Na+].[Na+].[Na+].[Na+].[Na+] (stereo not drawn)	2			9 IU mg-1	1.7	50.4 µg/mL	150 µg/mL		
CCCCCCCC(=O)OC/C(=C\C(=O)[O-])OC1OC(COS(=O)(=O)[O-])C(OC2OC(C(=O)[O-])C(OC3OC(COS(=O)(=O)[O-])C(OC4OC(C(=O)[O-])C(OC5OC(CS(=O)(=O)[O-])C(O)C(OC(=O)CCCCCCC)C5NS(=O)(=O)[O-])C(OC(=O)CCCCCCC)C4OS(=O)(=O)[O-])C(OC(=O)CCCCCCC)C3NS(=O)(=O)[O-])C(OC(=O)CCCCCCC)C2OS(=O)(=O)[O-])C(OC(=O)CCCCCCC)C1NS(=O)(=O)[O-].[Na+].[Na+].[Na+].[Na+].[Na+].[Na+].[Na+].[Na+].[Na+].[Na+].[Na+] (stereo not drawn)	>1	20 µg/mL			6	> 23.2 µg/mL	3.3 µg/mL		
CCCC(=O)OC/C(=C\C(=O)[O-])O[C@H]1O[C@H](COS(=O)(=O)[O-])[C@@H](O[C@@H]2O[C@@H](C(=O)[O-])[C@@H](O[C@H]3O[C@H](COS(=O)(=O)[O-])[C@@H](O[C@@H]4O[C@@H](C(=O)[O-])[C@@H](O[C@H]5O[C@H](CS(=O)(=O)[O-])[C@@H](O)[C@H](OC(=O)CCC)[C@H]5NS(=O)(=O)[O-])[C@H](OC(=O)CCC)[C@H]4OS(=O)(=O)[O-])[C@H](OC(=O)CCC)[C@H]3NS(=O)(=O)[O-])[C@H](OC(=O)CCC)[C@H]2OS(=O)(=O)[O-])[C@H](OC(=O)CCC)[C@H]1NS(=O)(=O)[O-].[Na+].[Na+].[Na+].[Na+].[Na+].[Na+].[Na+].[Na+].[Na+].[Na+].[Na+] (stereo in doubt; 3b)	185			5 IU mg-1	1121			1.94 µg/mL	0.32 µg/mL
CCCC(=O)OC/C(=C\C(=O)[O-])O[C@H]1O[C@H](COS(=O)(=O)[O-])[C@@H](O[C@@H]2O[C@@H](C(=O)[O-])[C@@H](O[C@H]3O[C@H](COS(=O)(=O)[O-])[C@@H](O[C@@H]4O[C@@H](C(=O)[O-])[C@@H](O[C@H]5O[C@H](CS(=O)(=O)[O-])[C@@H](O)[C@H](OC(=O)CCC)[C@H]5NS(=O)(=O)[O-])[C@H](OC(=O)CCC)[C@H]4OS(=O)(=O)[O-])[C@H](OC(=O)CCC)[C@H]3NS(=O)(=O)[O-])[C@H](OC(=O)CCC)[C@H]2OS(=O)(=O)[O-])[C@H](OC(=O)CCC)[C@H]1NS(=O)(=O)[O-].[Na+].[Na+].[Na+].[Na+].[Na+].[Na+].[Na+].[Na+].[Na+].[Na+].[Na+] (stereo in doubt; 3c)	282		60.4 µg/mL	7 IU mg-1	1032			1.17 µg/mL	
CCCC(=O)OC/C(=C\C(=O)[O-])O[C@H]1O[C@H](COS(=O)(=O)[O-])[C@@H](O[C@@H]2O[C@@H](C(=O)[O-])[C@@H](O[C@H]3O[C@H](COS(=O)(=O)[O-])[C@@H](O[C@@H]4O[C@@H](C(=O)[O-])[C@@H](O[C@H]5O[C@H](CS(=O)(=O)[O-])[C@@H](O)[C@H](OC(=O)CCC)[C@H]5NS(=O)(=O)[O-])[C@H](OC(=O)CCC)[C@H]4OS(=O)(=O)[O-])[C@H](OC(=O)CCC)[C@H]3NS(=O)(=O)[O-])[C@H](OC(=O)CCC)[C@H]2OS(=O)(=O)[O-])[C@H](OC(=O)CCC)[C@H]1NS(=O)(=O)[O-].[Na+].[Na+].[Na+].[Na+].[Na+].[Na+].[Na+].[Na+].[Na+].[Na+].[Na+] (stereo in doubt; 4b)	>50000		17.4 µg/mL	1.5 IU mg-1	>24				20.9 µg/mL
